ChEMBL document CHEMBL3112446, “Discovery and optimization of a new class of pyruvate kinase inhibitors as potential therapeutics for the treatment of methicillin-resistant Staphylococcus aureus infections” (Bioorg Med Chem, 2014)
pIC50: −log10 of the molar value. ≈ marks a conversion by molar mass, not a printed value.

Tests used:
[1] = test system: HEK293; assay: Cytotoxicity against HEK293 cells assessed as cell viability at 100 ug/ml; format: cell-based; settings: human
[2] = test system: HEK293; assay: Cytotoxicity against HEK293 cells assessed as cell viability at 10 ug/ml; format: cell-based; settings: human
[3] = test system: HEK293; assay: Cytotoxicity against HEK293 cells assessed as cell viability at 1 ug/ml; format: cell-based; settings: human
[4] = molecular target: Pyruvate kinase PKLR (Homo sapiens) (UniProt P30613); assay: Inhibition human pyruvate kinase L at 10 uM
Sequence of Pyruvate kinase PKLR (Homo sapiens) (P30613 whole entry, looked up, canonical isoform): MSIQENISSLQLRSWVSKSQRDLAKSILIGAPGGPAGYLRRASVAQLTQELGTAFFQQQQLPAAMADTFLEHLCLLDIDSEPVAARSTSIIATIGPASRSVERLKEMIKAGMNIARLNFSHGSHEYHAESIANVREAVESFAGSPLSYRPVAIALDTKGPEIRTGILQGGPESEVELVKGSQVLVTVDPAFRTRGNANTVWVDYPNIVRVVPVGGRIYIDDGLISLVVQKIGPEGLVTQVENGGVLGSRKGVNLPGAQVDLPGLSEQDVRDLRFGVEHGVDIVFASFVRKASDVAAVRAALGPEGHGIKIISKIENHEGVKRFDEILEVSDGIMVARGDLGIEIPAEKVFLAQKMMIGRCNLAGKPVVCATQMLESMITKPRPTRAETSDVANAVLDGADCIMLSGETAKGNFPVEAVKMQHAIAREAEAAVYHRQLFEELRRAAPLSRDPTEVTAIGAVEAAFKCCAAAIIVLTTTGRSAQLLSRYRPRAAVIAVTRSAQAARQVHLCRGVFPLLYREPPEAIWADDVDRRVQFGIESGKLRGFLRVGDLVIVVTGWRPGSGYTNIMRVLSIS
In short: (§1)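 His-tagged recombinant human PK isoforms were used. Compounds were diluted in 100% DMSO and tested at 10 µM, the highest concentration tested. Values are percent inhibition of enzymatic activity.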

[5] = molecular target: Pyruvate kinase PKLR (Homo sapiens) (UniProt P30613); assay: Inhibition human pyruvate kinase R at 10 uM; in short: as §1
[6] = molecular target: Pyruvate kinase PKM (Homo sapiens) (UniProt P14618); assay: Inhibition human pyruvate kinase M2 at 10 uM; in short: as §1
Sequence of Pyruvate kinase PKM (Homo sapiens) (P14618 2-531 limits assumed): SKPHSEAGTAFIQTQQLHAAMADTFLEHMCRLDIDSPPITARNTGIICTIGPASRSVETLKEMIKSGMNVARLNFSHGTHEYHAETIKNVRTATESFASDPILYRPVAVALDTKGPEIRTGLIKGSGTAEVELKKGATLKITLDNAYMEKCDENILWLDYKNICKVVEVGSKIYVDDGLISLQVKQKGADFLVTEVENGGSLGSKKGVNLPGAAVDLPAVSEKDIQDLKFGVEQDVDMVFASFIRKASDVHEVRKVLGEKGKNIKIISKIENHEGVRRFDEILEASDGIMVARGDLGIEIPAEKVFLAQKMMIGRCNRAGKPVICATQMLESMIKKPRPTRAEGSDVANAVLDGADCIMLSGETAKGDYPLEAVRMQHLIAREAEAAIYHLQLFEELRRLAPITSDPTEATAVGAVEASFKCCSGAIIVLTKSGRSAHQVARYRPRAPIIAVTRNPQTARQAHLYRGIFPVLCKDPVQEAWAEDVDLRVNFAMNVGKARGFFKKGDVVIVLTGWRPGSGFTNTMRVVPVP

[7] = molecular target: Pyruvate kinase PKM (Homo sapiens) (UniProt P14618); assay: Inhibition human pyruvate kinase M1 at 10 uM; in short: as §1
[8] = test system: Staphylococcus aureus; assay: Antibacterial activity against Staphylococcus aureus ATCC 29213 by two fold serial dilution method; format: functional
[9] = Inhibition of methicillin-resistant Staphylococcus aureus pyruvate kinase; settings: for pIC50: read-out: IC50
In short: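 His-tagged MRSA PK. Compounds diluted in 100% DMSO. IC50 calculated from a triplicate 15-point titration.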

[10] = test system: Staphylococcus aureus; assay: Inhibition of methicillin-resistant Staphylococcus aureus pyruvate kinase at 10 uM
In short: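 His-tagged MRSA PK. Compounds diluted in 100% DMSO. Percent inhibition reported at the highest concentration tested, 10 µM.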

[11] = test system: Staphylococcus aureus; assay: Inhibition of methicillin-resistant Staphylococcus aureus pyruvate kinase at 1 uM
[12] = test system: Staphylococcus aureus; assay: Antibacterial activity against methicillin-resistant Staphylococcus aureus MW2 by two fold serial dilution method; format: functional

Structure (SMILES): Brc1ccc2cc(/C=C/c3cc4ccccc4[nH]3)[nH]c2c1
- Cell viability [1]: 115%
- Cell viability [2]: 114%
- Cell viability [3]: 107%
- inhibition [4]: 12.9%
- inhibition [5]: 23.8%
- inhibition [6]: -0.9%
- inhibition [7]: 16.1%
- MIC>98 [8]: >64 µg/mL
- pIC50 [9]: 8.35
- inhibition [10]: 93.4%

Structure (SMILES): Brc1ccc2[nH]c(-c3cc4ccccc4[nH]3)cc2c1
- inhibition [10]: 36%

Structure (SMILES): COc1ccc2[nH]c(-c3cc4ccc(Br)cc4[nH]3)cc2c1
- Cell viability [1]: 72%
- Cell viability [2]: 88%
- Cell viability [3]: 107%
- MIC>98 [8]: >64 µg/mL
- pIC50 [9]: 8.60

Structure (SMILES): Brc1ccc2cc(/C=C/c3cc4ccc(Br)cc4[nH]3)[nH]c2c1
- MIC>98 [8]: >64 µg/mL
- pIC50 [9]: 8.41

Structure (SMILES): Brc1ccc2[nH]c(-c3cc4ccccc4s3)cc2c1
- inhibition [11]: 42%
- MIC>98 [8]: >64 µg/mL

Structure (SMILES): Cn1c(C#Cc2cc3ccc(Br)cc3[nH]2)cc2ccc(Br)cc21
- MIC>98 [8]: >64 µg/mL
- pIC50 [9]: 7.86

Structure (SMILES): Brc1ccc2[nH]c(-c3cc4ccccc4o3)cc2c1
- inhibition [10]: 45%

Structure (SMILES): COCn1c(-c2cc3ccc(Br)cc3[nH]2)cc2cc(Br)ccc21
- Cell viability [1]: 73%
- Cell viability [2]: 102%
- Cell viability [3]: 123%
- MIC>98 [8]: >64 µg/mL
- pIC50 [9]: 8.72

Structure (SMILES): Brc1ccc2cc(-c3ccc(-c4cc5ccccc5[nH]4)cc3)[nH]c2c1
- MIC>98 [8]: >64 µg/mL
- pIC50 [9]: 8.25

Structure (SMILES): Brc1ccc2[nH]c(-c3nc4ccc(Br)cc4s3)cc2c1
- MIC>98 [8]: >64 µg/mL
- pIC50 [9]: 8.39

Structure (SMILES): Brc1ccc2[nH]c(-c3nc4ccccc4s3)cc2c1
- MIC>98 [8]: >64 µg/mL
- pIC50 [9]: 6.45

Structure (SMILES): Brc1ccc2cc(CCc3cc4ccc(Br)cc4[nH]3)[nH]c2c1
- Cell viability [1]: 85%
- Cell viability [2]: 92%
- Cell viability [3]: 104%
- inhibition [4]: 9.7%
- inhibition [5]: 24.1%
- inhibition [6]: 1.3%
- inhibition [7]: 9.9%
- MIC>98 [8]: >64 µg/mL
- pIC50 [9]: 8.19
- inhibition [10]: 93.4%

Structure (SMILES): CN1CCN(CCn2c(-c3cc4ccc(Br)cc4[nH]3)cc3cc(Br)ccc32)CC1
- inhibition [4]: 16.8%
- inhibition [5]: 26.1%
- inhibition [6]: 1.7%
- inhibition [7]: 3.2%
- MIC>98 [8]: 4 µg/mL (≈ 7.75 µM)
- pIC50 [9]: 8.70
- inhibition [10]: 100%

Structure (SMILES): O=C(Cn1c(-c2cc3ccc(Br)cc3[nH]2)cc2cc(Br)ccc21)N1CCOCC1
- MIC>98 [8]: >64 µg/mL
- pIC50 [9]: 8.22

Structure (SMILES): O=C(O)Cn1c(-c2cc3ccc(Br)cc3[nH]2)cc2cc(Br)ccc21
- MIC>98 [8]: >64 µg/mL
- pIC50 [9]: 7.95

Structure (SMILES): Brc1ccc2cc(-c3cc4ccccc4o3)[nH]c2c1
- inhibition [4]: -6%
- inhibition [5]: -5.5%
- inhibition [6]: 0.4%
- inhibition [7]: 5.3%
- MIC>98 [8]: >64 µg/mL
- pIC50 [9]: 6.97
- inhibition [10]: 95.9%

Structure (SMILES): Brc1ccc2[nH]c(C#Cc3cc4ccc(Br)cc4[nH]3)cc2c1
- inhibition [4]: 14%
- inhibition [5]: 27.8%
- inhibition [6]: 8.7%
- inhibition [7]: 19.5%
- MIC>98 [8]: 16 µg/mL (≈ 38.6 µM)
- pIC50 [9]: 8.33
- inhibition [10]: 86.3%

Structure (SMILES): Brc1ccc2[nH]c(-c3cc4cc(Br)c(Br)cc4[nH]3)cc2c1
- MIC>98 [8]: 1 µg/mL (≈ 2.13 µM)
- pIC50 [9]: 8.80

Structure (SMILES): Brc1ccc2cc(-c3cccc(-c4cc5ccccc5[nH]4)c3)[nH]c2c1
- inhibition [10]: 36%

Structure (SMILES): Brc1ccc2cc(C#Cc3cc4ccc(Br)cc4[nH]3)[nH]c2c1
- MIC>98 [8]: >64 µg/mL
- pIC50 [9]: 8.62

Structure (SMILES): OCCn1c(-c2cc3ccc(Br)cc3[nH]2)cc2cc(Br)ccc21
- inhibition [4]: 6.8%
- inhibition [5]: 25.2%
- inhibition [6]: 12.1%
- inhibition [7]: 14.6%
- MIC>98 [8]: 2 µg/mL (≈ 4.61 µM)
- pIC50 [9]: 8.89
- inhibition [10]: 101%

Structure (SMILES): Brc1ccc2cc(-c3ccc(-c4cc5ccc(Br)cc5[nH]4)cc3)[nH]c2c1
- inhibition [11]: 54%
- MIC>98 [8]: >64 µg/mL

Structure (SMILES): Brc1ccc2[nH]c(-c3cc4ccc(Br)cc4[nH]3)cc2c1
- inhibition [4]: 6.1%
- inhibition [5]: 13.6%
- inhibition [6]: 8.7%
- inhibition [7]: 6.9%
- MIC [12]: 0.5 µg/mL (≈ 1.28 µM)
- pIC50 [9]: 8.66
- inhibition [10]: 97.8%

Structure (SMILES): Brc1ccc2[nH]c(CCc3cc4ccc(Br)cc4[nH]3)cc2c1
- MIC>98 [8]: >64 µg/mL
- pIC50 [9]: 8.20

Structure (SMILES): Cn1c(C#Cc2cc3ccc(Br)cc3n2C)cc2ccc(Br)cc21
- inhibition [10]: 27%

Structure (SMILES): O=[N+]([O-])c1cc(-c2cc3ccccc3[nH]2)ccc1-c1cc2ccc(Br)cc2[nH]1
- inhibition [4]: -8.9%
- inhibition [5]: 0%
- inhibition [6]: 6.8%
- inhibition [7]: 9.5%
- MIC>98 [8]: 2 µg/mL (≈ 4.63 µM)
- pIC50 [9]: 8.74
- inhibition [10]: 86.2%

Structure (SMILES): Brc1ccc2cc(-c3ccc(-c4cc5ccc(Br)cc5[nH]4)s3)[nH]c2c1
- inhibition [11]: 28%
- MIC>98 [8]: >64 µg/mL

Structure (SMILES): Brc1ccc2cc(-c3cc4ccccc4s3)[nH]c2c1
- MIC>98 [8]: >64 µg/mL
- pIC50 [9]: 7.85

Structure (SMILES): Brc1ccc2c(c1)cc(-c1cc3ccc(Br)cc3[nH]1)n2CCN1CCOCC1
- inhibition [4]: 32.1%
- inhibition [5]: 50.7%
- inhibition [6]: 3.5%
- inhibition [7]: 13.1%
- MIC>98 [8]: >64 µg/mL
- pIC50 [9]: 8.92
- inhibition [10]: 101%

Structure (SMILES): Brc1ccc2cc(C#Cc3cc4ccccc4[nH]3)[nH]c2c1
- MIC>98 [8]: >64 µg/mL
- pIC50 [9]: 8.15

Structure (SMILES): Cn1c(-c2cc3cc(Br)ccc3[nH]2)cc2ccc(Br)cc21
- IC50 [9]: Not Active
- inhibition [10]: 25%

Structure (SMILES): Cn1c(-c2cc3ccc(Br)cc3[nH]2)cc2cc(Br)ccc21
- inhibition [4]: 2.8%
- inhibition [5]: 2.7%
- inhibition [6]: 9.1%
- inhibition [7]: 13.9%
- MIC>98 [8]: >64 µg/mL
- pIC50 [9]: 9.00
- inhibition [10]: 99%

Structure (SMILES): Fc1ccc2[nH]c(-c3cc4ccc(Br)cc4[nH]3)cc2c1
- MIC [12]: 0.5 µg/mL (≈ 1.52 µM)
- pIC50 [9]: 8.55

Structure (SMILES): Brc1ccc2cc(-c3cc4cc(Br)c(Br)cc4[nH]3)[nH]c2c1
- Cell viability [1]: 63%
- Cell viability [2]: 71%
- Cell viability [3]: 102%
- inhibition [4]: 23.7%
- inhibition [5]: 33.4%
- inhibition [6]: 15.8%
- inhibition [7]: 8.6%
- MIC>98 [8]: 0.5 µg/mL (≈ 1.07 µM)
- pIC50 [9]: 8.82
- inhibition [10]: 94.1%

Structure (SMILES): COc1cc(-c2cc3ccccc3[nH]2)ccc1-c1cc2ccc(Br)cc2[nH]1
- inhibition [4]: 4.3%
- inhibition [5]: 13.5%
- inhibition [6]: 14.6%
- inhibition [7]: 7.3%
- MIC>98 [8]: >64 µg/mL
- pIC50 [9]: 8.68
- inhibition [10]: 62.2%

Structure (SMILES): Brc1ccc2cc(-c3cc4ccccc4[nH]3)[nH]c2c1
- MIC>98 [8]: 2 µg/mL (≈ 6.43 µM)
- pIC50 [9]: 7.67

Structure (SMILES): Brc1cc2cc(-c3cc4ccccc4[nH]3)[nH]c2cc1Br
- inhibition [10]: 39%

Structure (SMILES): Brc1ccc2[nH]c(/C=C/c3cc4ccc(Br)cc4[nH]3)cc2c1
- MIC>98 [8]: >64 µg/mL
- pIC50 [9]: 8.39

Structure (SMILES): Brc1ccc2cc(-c3nc4ccccc4s3)[nH]c2c1
- inhibition [4]: 7.8%
- inhibition [5]: 21.6%
- inhibition [6]: 3%
- inhibition [7]: 12.4%
- MIC>98 [8]: >64 µg/mL
- pIC50 [9]: 6.82
- inhibition [10]: 89.8%

Structure (SMILES): Brc1ccc2[nH]c(-c3cc4cc(Br)ccc4[nH]3)cc2c1
- inhibition [4]: 9.8%
- inhibition [5]: 24.4%
- inhibition [6]: 0.5%
- inhibition [7]: 12.3%
- pIC50 [9]: 8.52
- inhibition [10]: 71%

Structure (SMILES): Brc1ccc2cc(-c3cc4cc(-c5ccccc5)ccc4[nH]3)[nH]c2c1
- MIC>98 [8]: >64 µg/mL
- pIC50 [9]: 8.66
